Assays:
Type in all cases: functional
K562 = assay: Growth inhibition of human K562 cells at 10 uM after 48 hrs by coulter counter method; details: K562, 48 h, read-out: GI
Summary of the method: (§1)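 Single high-dose NCI 60-cell-line panel screen across nine tumor subpanels. Test solutions (0.2 mL) were added in duplicate to wells holding 1.8 mL of culture at 6 × 10⁴ cells/mL. Controls got PBS and DMSO at identical dilutions. Incubation was 48 h at 37 °C in humidified 5% CO₂. Cells were diluted 10-fold in saline, Coulter-counted and dilution-corrected. Results were expressed as percent growth inhibition versus control.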

MOLT-4 = assay: Growth inhibition of human MOLT4 cells at 10 uM after 48 hrs by coulter counter method; details: MOLT-4, 48 h, read-out: GI; summary of the method: as §1
IGROV-1 = assay: Growth inhibition of human IGROV1 cells at 10 uM after 48 hrs by coulter counter method; details: IGROV-1, 48 h, read-out: GI; summary of the method: as §1
UO-31 = assay: Growth inhibition of human UO31 cells at 10 uM after 48 hrs by coulter counter method; details: UO-31, 48 h, read-out: GI; summary of the method: as §1
T47D = assay: Growth inhibition of human T47D cells at 10 uM after 48 hrs by coulter counter method; details: read-out: GI; summary of the method: as §1

SMILES | inhibition of growth at 10 µM (K562) [%] | inhibition of growth at 10 µM (MOLT-4) [%] | inhibition of growth at 10 µM (IGROV-1) [%] | inhibition of growth at 10 µM (UO-31) [%] | inhibition of growth at 10 µM (T47D) [%]
CN(C)c1ccc(-c2nnc(Nc3nc4ccccc4c(=O)n3-c3ccccc3)s2)cc1 | 52 | 34.6 |  |  | 
O=c1nc(Nc2nc3ccccc3c(=O)n2-c2ccc(Cl)cc2)cc(O)[nH]1 | 52 | 34.6 |  |  | 
O=c1nc(Nc2nc3ccccc3c(=O)n2-c2ccccc2)cc(O)[nH]1 |  |  | 72.3 |  | 
O=C1Nc2ccc(CNc3ccccn3)cc2C(c2ccc(Cl)cc2)N1 (centres undefined) |  |  |  | 40.5 | 43.9
COc1ccc(C2NC(=O)Nc3ccc(S(=O)(=O)Nc4ccccn4)cc32)cc1 (centres undefined) |  |  |  | 40.5 | 43.9
